Reference: ChEMBL document CHEMBL2401708, “Superior anticancer activity of halogenated chalcones and flavonols over the natural flavonol quercetin” (Eur J Med Chem, 2013)
The source made the active and inactive calls. The rule behind the calls is not given here.

Tests used:
HCT-116 [1] = assay: Cytotoxicity against human HCT116 cells assessed as cell viability at 15 uM after 48 hrs by MTT assay relative to control; assay type: functional; conditions: HCT-116, 48 h, read-out: Activity
Method in brief: (§1)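 HCT116 cells seeded in 24-well plates two days prior, treated 48 h in fresh complete medium (DMSO ≤0.5% v/v; DMSO-only control); MTT 0.5 mg/ml final added for last hour, formazan dissolved in DMSO:ethanol 50:50, A570 minus A690; viability as % of control; IC50 from 2.5–20 range dose-response; mean ± SEM of 4 independent experiments.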

HCT-116 [2] = assay: Cytotoxicity against human HCT116 cells assessed as cell viability at 30 uM after 48 hrs by MTT assay relative to control; assay type: functional; conditions: HCT-116, 48 h, read-out: Activity
Method in brief: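 HCT116 cells grown in RPMI 1640 with 6% FBS, 0.1 mM sodium pyruvate and 10 mM HEPES at 37 °C in 5% CO2, seeded at 70 000 cells/mL two days before treatment. Exposure 48 h in fresh complete medium, DMSO ≤0.5% (v/v), DMSO-only controls. MTT (0.5 mg/ml final) added for the last hour, formazan dissolved in DMSO:ethanol 50:50, A570 minus A690. Viability given as % of control; mean ± SEM of 4 independent experiments; Student's t-test.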

HCT-116 [3] = assay: Cytotoxicity against human HCT116 cells assessed as cell viability after 48 hrs by MTT assay; assay type: functional, cell-based; conditions: HCT-116, 48 h; method in brief: as §1
HCT-116 [4] = assay: Cytotoxicity against human HCT116 cells assessed as cell viability at 10 uM after 48 hrs by MTT assay relative to control; assay type: functional; conditions: HCT-116, 48 h, read-out: Activity; method in brief: as §1
HCT-116 [5] = assay: Cell cycle arrest in human HCT116 cells assessed as accumulation at S and G2/M phase at 15 uM after 48 hrs by flow cytometry analysis; assay type: functional, cell-based
Method in brief: (§2)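 HCT116 cells (RPMI 1640, 6% FBS, 37 °C, 5% CO2) seeded two days ahead, exposed 48 h; floating plus attached cells collected by trypsinization, fixed in 70% ethanol at 4 °C 15 min, stained with PI/RNase A at 37 °C 15 min; ≥40 000 single cells counted by flow cytometry; phases fitted by Watson Pragmatic model; 3 independent experiments.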

HCT-116 [6] = assay: Induction of morphological changes in human HCT116 cells assessed as floating cells at 15 to 100 uM after 48 hrs by microscopic analysis; assay type: functional, cell-based
HCT-116 [7] = assay: Induction of apoptosis in human HCT116 cells assessed as cleavage of PARP1 at 10 to 15 uM after 48 hrs by Western blot analysis; assay type: functional, cell-based
Method in brief: (§3)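 Cells seeded two days before 48 h exposure; floating and attached cells harvested, lysed in ice-cold RIPA with PMSF, phosphatase and protease inhibitors; 20 µg protein by SDS-PAGE, PVDF transfer, milk blocking, primary antibody (p53 DO-1, p27 C-19, PARP-1 F-2) overnight, HRP secondary, chemiluminescence; band intensity quantified, β-actin loading control.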

HCT-116 [8] = assay: Induction of apoptosis in human HCT116 cells assessed as nuclear condensation after 48 hrs by fluorescence microscopic analysis; assay type: functional, cell-based
Method in brief: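 After 48 h exposure, floating and attached cells harvested, fixed in 4% paraformaldehyde 15 min at room temperature, cytospun onto polylysine slides, Hoechst-stained; apoptotic fraction = condensed nuclei over total nuclei, >500 cells per slide counted by fluorescence microscopy; mean ± SEM of ≥3 independent experiments.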

HCT-116 [9] = assay: Cell cycle arrest in human HCT116 cells assessed as accumulation at sub-G1 phase at 10 to 15 uM after 48 hrs by flow cytometry analysis; assay type: functional, cell-based; method in brief: as §2
HCT-116 [10] = assay: Cell cycle arrest in human HCT116 cells assessed as accumulation at S and G2/M phase at IC50 after 48 hrs by flow cytometry analysis; assay type: functional, cell-based; method in brief: as §2
HCT-116 [11] = assay: Cell cycle arrest in human HCT116 cells assessed as accumulation at S and G2/M phase at 10 to 15 uM after 48 hrs by flow cytometry analysis; assay type: functional, cell-based; method in brief: as §2
HCT-116 [12] = assay: Induction of apoptosis in human HCT116 cells assessed as cleavage of PARP1 at 5 to 10 uM after 48 hrs by Western blot analysis; assay type: functional, cell-based; method in brief: as §3
HCT-116 [13] = assay: Cell cycle arrest in human HCT116 cells assessed as accumulation at sub-G1 phase at 5 to 10 uM after 48 hrs by flow cytometry analysis; assay type: functional, cell-based; method in brief: as §2
HCT-116 [14] = assay: Cell cycle arrest in human HCT116 cells assessed as increase of p27 expression at 5 to 10 uM after 48 hrs by Western blot analysis; assay type: functional, cell-based; method in brief: as §3
HCT-116 [15] = assay: Cell cycle arrest in human HCT116 cells assessed as increase of p53 expression at 5 to 10 uM after 48 hrs by Western blot analysis; assay type: functional, cell-based; method in brief: as §3
HCT-116 [16] = assay: Cell cycle arrest in human HCT116 cells assessed as accumulation at S and G2/M phase at 5 to 10 uM after 48 hrs by flow cytometry analysis; assay type: functional, cell-based; method in brief: as §2
HCT-116 [17] = assay: Induction of morphological changes in human HCT116 cells assessed as floating cells at 10 to 100 uM after 48 hrs by microscopic analysis; assay type: functional, cell-based

Compound	viability at 15 µM (HCT-116 [1]) [%]	IC50 (HCT-116 [3]) [µM]	viability at 10 µM (HCT-116 [4]) [%]	also measured
COc1ccc(OC)c(-c2oc3ccccc3c(=O)c2O)c1	76.6			
Cc1cccc(/C=C/C(=O)c2ccccc2O)c1	85.9			
O=c1c(O)c(-c2ccc(O)c(O)c2)oc2cc(O)cc(O)c12 [QUERCETIN]				viability at 30 µM (HCT-116 [2]): 59.7%
Cc1ccc(/C=C/C(=O)c2ccccc2O)cc1	89.1			
O=c1c(O)c(-c2cccc(Br)c2)oc2ccccc12	29.2	7.5	37.6	
O=C(/C=C/c1cccc(Cl)c1)c1ccccc1O	37.5	13.2	75.8	
COc1cc(/C=C/C(=O)c2ccccc2O)cc(OC)c1OC	83.7			
COc1cccc(/C=C/C(=O)c2ccccc2O)c1O	84.7			
O=c1c(O)c(-c2ccc(Cl)cc2)oc2ccccc12	38	6.8	40.8	
O=C(/C=C/c1cccc(F)c1)c1ccccc1O	45.3	14.5	90.2	
O=C(/C=C/c1ccc(C(F)(F)F)cc1)c1ccccc1O	85.1			Activity (HCT-116 [5]): inactive; Activity (HCT-116 [6]): Active
Cc1ccc(-c2oc3ccccc3c(=O)c2O)cc1	59.3			
COc1cc(-c2oc3ccccc3c(=O)c2O)cc(OC)c1OC	70			
O=c1c(O)c(-c2ccccc2)oc2ccccc12 [FLAVONOL]	64.6			
O=C(/C=C/c1ccc(Br)cc1)c1ccccc1O	68.4	19.1	85.5	
O=C(/C=C/c1cccc(Br)c1)c1ccccc1O	29.6	10.9	48.4	Activity (HCT-116 [7]): Active; Activity (HCT-116 [8]): Dose-dependent effect; Activity (HCT-116 [9]): Active; Activity (HCT-116 [10]): Active; Activity (HCT-116 [11]): Active; Activity (HCT-116 [6]): Active

Compound	viability at 15 µM (HCT-116 [1]) [%]	IC50 (HCT-116 [3]) [µM]	viability at 10 µM (HCT-116 [4]) [%]	also measured
O=c1c(O)c(-c2cccc(Cl)c2)oc2ccccc12	32.9	8.1	43.8	
COc1ccccc1-c1oc2ccccc2c(=O)c1O	89.1			
O=c1c(O)c(-c2ccc(F)cc2)oc2ccccc12	49.2	14.4	61.1	
COc1ccc(/C=C/C(=O)c2ccccc2O)cc1	89.1			
COc1cccc(/C=C/C(=O)c2ccccc2O)c1	89.6			
O=C(/C=C/c1ccc(Cl)cc1)c1ccccc1O	69.1	20.9	84.8	
O=C(/C=C/c1ccccc1)c1ccccc1O [2'-HYDROXYCHALCONE]	91.7			
COc1cccc(-c2oc3ccccc3c(=O)c2O)c1	39.5			
O=c1c(O)c(-c2ccc(Br)cc2)oc2ccccc12	29.2	4.6	32.8	Activity (HCT-116 [12]): Active; Activity (HCT-116 [8]): Dose-dependent effect; Activity (HCT-116 [13]): Active; Activity (HCT-116 [14]): Active; Activity (HCT-116 [15]): Active; Activity (HCT-116 [10]): Active; Activity (HCT-116 [16]): Active; Activity (HCT-116 [17]): Active
Cc1cccc(-c2oc3ccccc3c(=O)c2O)c1	38.7			
COc1ccc(-c2oc3ccccc3c(=O)c2O)cc1	96			
COc1ccc(-c2oc3ccccc3c(=O)c2O)cc1OC [3-HYDROXY-3',4'-DIMETHOXYFLAVONE]	78.1			
O=c1c(O)c(-c2cccc(F)c2)oc2ccccc12	45.9	13	60.9	
COc1cc(OC)c(/C=C/C(=O)c2ccccc2O)c(OC)c1	91.1			
O=C(/C=C/c1ccc(F)cc1)c1ccccc1O	74.9	20.5	85.2	
